According to ChEMBL document CHEMBL1145212, “Fluorinated diaryl sulfides as serotonin transporter ligands: synthesis, structure-activity relationship study, and in vivo evaluation of fluorine-18-labeled compounds as PET imaging agents” (J Med Chem, 2005):

Experiments:
Rattus norvegicus [1] = species on record: Rattus norvegicus; assay: Regional uptake of [18F]AFA in hippocampus of rat pretreated with compound 7d; n=3; type: functional, organism-based; settings: tested as the 18F-labelled form
Rattus norvegicus [2] = species on record: Rattus norvegicus; assay: Regional uptake of [18F]-AFA in blood of rat pretreated with compound citalopram; n=3; type: functional, organism-based; settings: tested as the 18F-labelled form
Method in brief: (§1)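 Male Sprague-Dawley rats, three per group, received blocker (2 mg/kg iv in saline) or saline only (controls) 10–15 min before about 20 µCi of tail-vein F-18 radioligand. Killed 60 min after tracer. Blood and brain regions weighed and gamma-counted. %ID/g was decay- and tail-corrected; mean ± SD.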

Rattus norvegicus [3] = species on record: Rattus norvegicus; assay: Regional uptake of [18F]AFA in blood of rat pretreated with compound nisoxetine; n=3; type: functional, organism-based; settings: tested as the 18F-labelled form; method in brief: as §1
Rattus norvegicus [4] = species on record: Rattus norvegicus; assay: Regional uptake of [18F]AFA in frontal cortex of rat pretreated with compound 7d; n=3; type: functional, organism-based; settings: tested as the 18F-labelled form
Rattus norvegicus [5] = species on record: Rattus norvegicus; assay: Regional uptake of [18F]-AFA in striatum of rat pretreated with compound GBR-12935; n=3; type: functional, organism-based; settings: tested as the 18F-labelled form; method in brief: as §1
Rattus norvegicus [6] = species on record: Rattus norvegicus; assay: Regional uptake of [18F]AFA in thalamus of rat pretreated with compound GBR-12935; n=3; type: functional, organism-based; settings: tested as the 18F-labelled form; method in brief: as §1
Rattus norvegicus [7] = species on record: Rattus norvegicus; assay: Regional uptake of [18F]AFA in striatum of rat pretreated with compound citalopram; n=3; type: functional, organism-based; settings: tested as the 18F-labelled form; method in brief: as §1
Rattus norvegicus [8] = species on record: Rattus norvegicus; assay: Regional uptake of [18F]AFA in striatum of rat pretreated with compound nisoxetine; n=3; type: functional, organism-based; settings: tested as the 18F-labelled form; method in brief: as §1
Rattus norvegicus [9] = species on record: Rattus norvegicus; assay: Regional uptake of [18F]AFA in thalamus of rat pretreated with compound citalopram; n=3; type: functional, organism-based; settings: tested as the 18F-labelled form; method in brief: as §1
Rattus norvegicus [10] = species on record: Rattus norvegicus; assay: Regional uptake of [18F]AFA in thalamus of rat pretreated with compound nisoxetine; n=3; type: functional, organism-based; settings: tested as the 18F-labelled form; method in brief: as §1
Rattus norvegicus [11] = species on record: Rattus norvegicus; assay: Regional uptake of [18F]AFA in hippocampus of rat pretreated with compound GBR-12935; n=3; type: functional, organism-based; settings: tested as the 18F-labelled form; method in brief: as §1
Rattus norvegicus [12] = species on record: Rattus norvegicus; assay: Regional uptake of [18F]AFA in cerebellum of rat pretreated with compound citalopram; n=3; type: functional, organism-based; settings: tested as the 18F-labelled form; method in brief: as §1
Rattus norvegicus [13] = species on record: Rattus norvegicus; assay: Regional uptake of [18F]AFA in cerebellum of rat pretreated with compound nisoxetine; n=3; type: functional, organism-based; settings: tested as the 18F-labelled form; method in brief: as §1
Rattus norvegicus [14] = species on record: Rattus norvegicus; assay: Regional uptake of [18F]AFA in hypothalamus of rat pretreated with compound GBR-12935; n=3; type: functional, organism-based; settings: tested as the 18F-labelled form; method in brief: as §1
Rattus norvegicus [15] = species on record: Rattus norvegicus; assay: Regional uptake of [18F]AFA in hippocampus of rat pretreated with compound citalopram; n=3; type: functional, organism-based; settings: tested as the 18F-labelled form; method in brief: as §1
Rattus norvegicus [16] = species on record: Rattus norvegicus; assay: Regional uptake of [18F]AFA in hippocampus of rat pretreated with compound nisoxetine; n=3; type: functional, organism-based; settings: tested as the 18F-labelled form; method in brief: as §1
Rattus norvegicus [17] = species on record: Rattus norvegicus; assay: Regional uptake of [18F]AFA in frontal cortex of rat pretreated with compound GBR-12935; n=3; type: functional, organism-based; settings: tested as the 18F-labelled form; method in brief: as §1
Rattus norvegicus [18] = species on record: Rattus norvegicus; assay: Regional uptake of [18F]-AFA in hypothalamus of rat pretreated with compound nisoxetine; n=3; type: functional, organism-based; settings: tested as the 18F-labelled form; method in brief: as §1
Rattus norvegicus [19] = species on record: Rattus norvegicus; assay: Regional uptake of [18F]AFA in frontal cortex of rat pretreated with compound citalopram; n=3; type: functional, organism-based; settings: tested as the 18F-labelled form; method in brief: as §1
Rattus norvegicus [20] = species on record: Rattus norvegicus; assay: Regional uptake of [18F]AFA in frontal cortex of rat pretreated with compound nisoxetine; n=3; type: functional, organism-based; settings: tested as the 18F-labelled form; method in brief: as §1
[21] = molecular target: Sodium-dependent serotonin transporter (Homo sapiens, UniProt P31645); assay: In vitro displacement of [3H]paroxetine from human serotonin transporter expressed in HEK293 cells; type: cell-based
Sodium-dependent serotonin transporter, sequence (P31645 whole entry): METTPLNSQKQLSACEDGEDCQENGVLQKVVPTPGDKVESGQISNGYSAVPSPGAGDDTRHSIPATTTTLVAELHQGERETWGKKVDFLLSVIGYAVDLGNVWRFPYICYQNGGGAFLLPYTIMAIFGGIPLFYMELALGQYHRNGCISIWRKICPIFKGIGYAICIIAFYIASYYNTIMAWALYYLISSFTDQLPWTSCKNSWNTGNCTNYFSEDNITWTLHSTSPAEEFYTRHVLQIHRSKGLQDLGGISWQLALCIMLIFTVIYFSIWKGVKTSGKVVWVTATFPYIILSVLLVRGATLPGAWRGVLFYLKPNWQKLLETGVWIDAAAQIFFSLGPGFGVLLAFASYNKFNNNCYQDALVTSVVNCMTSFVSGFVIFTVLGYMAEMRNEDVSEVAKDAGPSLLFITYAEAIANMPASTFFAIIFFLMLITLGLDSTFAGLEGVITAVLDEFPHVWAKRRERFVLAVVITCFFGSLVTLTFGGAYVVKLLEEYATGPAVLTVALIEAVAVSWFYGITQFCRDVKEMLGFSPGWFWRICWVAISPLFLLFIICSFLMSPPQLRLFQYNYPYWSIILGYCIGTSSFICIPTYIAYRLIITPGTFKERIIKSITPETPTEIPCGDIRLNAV

Rattus norvegicus [22] = species on record: Rattus norvegicus; assay: Regional uptake of [18F]AFA in hypothalamus of rat pretreated with compound 7d; n=3; type: functional, organism-based; settings: tested as the 18F-labelled form
Rattus norvegicus [23] = species on record: Rattus norvegicus; assay: Regional uptake of [18F]AFA in cerebellum of rat pretreated with compound GBR-12935; n=3; type: functional, organism-based; settings: tested as the 18F-labelled form; method in brief: as §1
Rattus norvegicus [24] = species on record: Rattus norvegicus; assay: Regional uptake of [18F]AFA in hypothalamus of rat pretreated with compound citalopram; n=3; type: functional, organism-based; settings: tested as the 18F-labelled form; method in brief: as §1
Rattus norvegicus [25] = species on record: Rattus norvegicus; assay: Regional uptake of [18F]-AFM in thalamus of rat pretreated with compound 7d; n=3; settings: tested as the 18F-labelled form

CN(C)Cc1ccccc1Sc1ccc(CF)cc1N
Uptake (Rattus norvegicus [1]): 0.13 %ID/g
Uptake (Rattus norvegicus [2]): 0.12 %ID/g
Uptake (Rattus norvegicus [3]): 0.11 %ID/g
Uptake (Rattus norvegicus [4]): 0.12 %ID/g
Uptake (Rattus norvegicus [5]): 0.7 %ID/g
Uptake (Rattus norvegicus [6]): 0.74 %ID/g
Uptake (Rattus norvegicus [7]): 0.12 %ID/g
Uptake (Rattus norvegicus [8]): 0.58 %ID/g
Uptake (Rattus norvegicus [9]): 0.16 %ID/g
Uptake (Rattus norvegicus [10]): 0.65 %ID/g
Uptake (Rattus norvegicus [11]): 0.59 %ID/g
Uptake (Rattus norvegicus [12]): 0.08 %ID/g
Uptake (Rattus norvegicus [13]): 0.13 %ID/g
Uptake (Rattus norvegicus [14]): 0.87 %ID/g
Uptake (Rattus norvegicus [15]): 0.13 %ID/g
Uptake (Rattus norvegicus [16]): 0.47 %ID/g
Uptake (Rattus norvegicus [17]): 0.76 %ID/g
Uptake (Rattus norvegicus [18]): 0.73 %ID/g
Uptake (Rattus norvegicus [19]): 0.11 %ID/g
Uptake (Rattus norvegicus [20]): 0.72 %ID/g
Ki [21]: 1.04 nM
Uptake (Rattus norvegicus [22]): 0.17 %ID/g
Uptake (Rattus norvegicus [23]): 0.13 %ID/g
Uptake (Rattus norvegicus [24]): 0.18 %ID/g
Uptake (Rattus norvegicus [25]): 0.17 %ID/g
